pIC50: −log10 of the molar value.
Key:
[1] = test system: RPMI-8226; experiment: Anticancer activity against human RPMI8226 cells assessed as cell growth at 10^-5 M after 48 hrs by SRB assay; format: functional; conditions: RPMI-8226, 48 h, read-out: Activity
[2] = test system: SK-MEL-28; experiment: Anticancer activity against human SK-MEL-28 cells assessed as cell growth at 10^-5 M after 48 hrs by SRB assay; format: functional; conditions: SK-MEL-28, 48 h, read-out: Activity
[3] = test system: OVCAR-3; experiment: Anticancer activity against human OVCAR3 cells assessed as cell growth at 10^-5 M after 48 hrs by SRB assay; format: functional; conditions: OVCAR-3, 48 h, read-out: Activity
[4] = test system: IGROV-1; experiment: Anticancer activity against human IGROV1 cells assessed as cell growth at 10^-5 M after 48 hrs by SRB assay; format: functional; conditions: IGROV-1, 48 h, read-out: Activity
Method in brief: (§1)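 NCI-60 single-dose screen at one concentration. Cells grown in RPMI 1640 with 5% FBS and 2 mM L-glutamine, plated at 5000–40,000 cells/well, and pre-incubated 24 h at 37 °C in 5% CO2 before DMSO-dissolved drug was added. Cells fixed with TCA, SRB-stained, absorbance read at 515 nm. Percent growth calculated against time-zero and untreated control plates.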

[5] = test system: K562; experiment: Anticancer activity against human K562 cells assessed as cell growth at 10^-5 M after 48 hrs by SRB assay; format: functional; conditions: K562, 48 h, read-out: Activity; method in brief: as §1
[6] = test system: SF-539; experiment: Anticancer activity against human SF539 cells assessed as cell growth at 10^-5 M after 48 hrs by SRB assay; format: functional; conditions: SF-539, 48 h, read-out: Activity
[7] = test system: HT-29; experiment: Anticancer activity against human HT-29 cells assessed as cell growth at 10^-5 M after 48 hrs by SRB assay; format: functional; conditions: HT-29, 48 h, read-out: Activity; method in brief: as §1
[8] = test system: RXF 393; experiment: Anticancer activity against human RXF393 cells assessed as cell growth at 10^-5 M after 48 hrs by SRB assay; format: functional; conditions: RXF 393, 48 h, read-out: Activity
[9] = test system: CAKI-1; experiment: Anticancer activity against human Caki1 cells assessed as cell growth at 10^-5 M after 48 hrs by SRB assay; format: functional; conditions: CAKI-1, 48 h, read-out: Activity; method in brief: as §1
[10] = test system: A549; experiment: Anticancer activity against human A549 cells assessed as cell growth at 10^-5 M after 48 hrs by SRB assay; format: functional; conditions: A549, 48 h, read-out: Activity; method in brief: as §1
[11] = test system: MCF7; experiment: Anticancer activity against human MCF7 cells assessed as cell growth at 10^-5 M after 48 hrs by SRB assay; format: functional; conditions: MCF7, 48 h, read-out: Activity; method in brief: as §1
[12] = test system: ACHN; experiment: Anticancer activity against human ACHN cells assessed as cell growth at 10^-5 M after 48 hrs by SRB assay; format: functional; conditions: read-out: Activity; method in brief: as §1
[13] = test system: MDA-MB-435; experiment: Anticancer activity against human MDA-MB-435 cells assessed as cell growth at 10^-5 M after 48 hrs by SRB assay; format: functional; conditions: MDA-MB-435, 48 h, read-out: Activity
[14] = test system: 786-0; experiment: Anticancer activity against human 786-0 cells assessed as cell growth at 10^-5 M after 48 hrs by SRB assay; format: functional; conditions: 786-0, 48 h, read-out: Activity; method in brief: as §1
[15] = test system: T47D; experiment: Anticancer activity against human T47D cells after 48 hrs by SRB assay; format: functional
Method in brief: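 NCI-60 five-dose mode: cells in RPMI 1640 with 5% FBS and 2 mM glutamine, plated at 5000–40,000 cells/well, and preincubated 24 h, with time-zero plates TCA-fixed. Drug given at five concentrations (10-fold or ½-log serial dilutions). Cold TCA fixation 60 min at 4 °C, SRB stain, Tris solubilization, A515. IC50 taken where [(Ti−Tz)/(C−Tz)]×100 = 50.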

[16] = test system: T47D; experiment: Anticancer activity against human T47D cells assessed as cell growth at 10^-5 M after 48 hrs by SRB assay; format: functional; conditions: read-out: Activity
Method in brief: (§2)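 NCI-60 single-dose screen: cells in RPMI 1640 with 5% FBS and 2 mM L-glutamine, plated at 5000–40,000 cells/well by doubling time, and preincubated 24 h at 37 °C. Compound given at one concentration from DMSO stock. Cells TCA-fixed and SRB-stained, absorbance at 515 nm. Percent growth relative to time-zero and untreated controls; inhibition % = 100 − growth %.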

[17] = test system: KM12; experiment: Anticancer activity against human KM12 cells assessed as cell growth at 10^-5 M after 48 hrs by SRB assay; format: functional; conditions: KM12, 48 h, read-out: Activity; method in brief: as §1
[18] = test system: NCI-H226; experiment: Anticancer activity against human NCI-H226 cells assessed as cell growth at 10^-5 M after 48 hrs by SRB assay; format: functional; conditions: NCI-H226, 48 h, read-out: Activity
[19] = test system: HL-60(TB); experiment: Anticancer activity against human HL-60(TB) cells assessed as cell growth at 10^-5 M after 48 hrs by SRB assay; format: functional; conditions: HL-60, 48 h, read-out: Activity
Method in brief: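 NCI-60 single-dose screen. Cells in RPMI 1640 with 5% FBS and 2 mM L-glutamine were plated at 5000–40,000 cells/well and preincubated 24 h at 37 °C before one compound concentration. Time-zero plates were TCA-fixed at drug addition. For suspension cells, settled cells were fixed with cold TCA, then SRB-stained and read at 515 nm. Percent growth was calculated from time-zero, control and treated absorbances.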

[20] = test system: MDA-MB-468; experiment: Anticancer activity against human MDA-MB-468 cells assessed as cell growth at 10^-5 M after 48 hrs by SRB assay; format: functional; conditions: MDA-MB-468, 48 h, read-out: Activity
[21] = test system: SNB-75; experiment: Anticancer activity against human SNB75 cells assessed as cell growth at 10^-5 M after 48 hrs by SRB assay; format: functional; conditions: SNB-75, 48 h, read-out: Activity; method in brief: as §2
[22] = test system: SNB-19; experiment: Anticancer activity against human SNB19 cells assessed as cell growth at 10^-5 M after 48 hrs by SRB assay; format: functional; conditions: SNB-19, 48 h, read-out: Activity
[23] = Antiproliferative activity against human A375P cells after 48 hrs by MTT assay; format: functional, cell-based
Method in brief: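 A375P cells in DMEM with 10% FBS at 37 °C, 5% CO2. Seeded at 5×10³ cells/well, held 24 h, then treated with 12-point 3-fold serial dilutions for 48 h. Viability by MTT reduction. IC50 values are means of triplicate experiments.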

[24] = test system: HCT-15; experiment: Anticancer activity against human HCT15 cells assessed as cell growth at 10^-5 M after 48 hrs by SRB assay; format: functional; conditions: HCT-15, 48 h, read-out: Activity; method in brief: as §1
[25] = test system: NCI-H522; experiment: Anticancer activity against human NCI-H522 cells assessed as cell growth at 10^-5 M after 48 hrs by SRB assay; format: functional; conditions: NCI-H522, 48 h, read-out: Activity
[26] = test system: DU-145; experiment: Anticancer activity against human DU145 cells assessed as cell growth at 10^-5 M after 48 hrs by SRB assay; format: functional; conditions: DU-145, 48 h, read-out: Activity; method in brief: as §1
[27] = test system: SF-295; experiment: Anticancer activity against human SF295 cells assessed as cell growth at 10^-5 M after 48 hrs by SRB assay; format: functional; conditions: SF-295, 48 h, read-out: Activity

Row | SMILES | growth at 10 µM [1] | growth at 10 µM [2] | growth at 10 µM [3] | growth at 10 µM [4] | growth at 10 µM [5] | growth at 10 µM [6] | growth at 10 µM [7] | growth at 10 µM [8] | growth at 10 µM [9] | growth at 10 µM [10] | growth at 10 µM [11] | growth at 10 µM [12] | growth at 10 µM [13] | growth at 10 µM [14] | growth at 10 µM [16] | growth at 10 µM [17] | growth at 10 µM [18] | growth at 10 µM [19] | growth at 10 µM [20] | growth at 10 µM [21] | further results
1 | COc1cccc(-c2nc3sccn3c2-c2ccnc(NCCNC(=O)Nc3cccc(C(F)(F)F)c3)n2)c1 | 20.4% | 78.4% | 66.3% | 50.9% | 39.9% | 77.9% | 44.1% | 6.3% | 40% | 44.4% | 54.8% | 46.2% | 21.5% | 65.6% | 42.9% | 33.5% | 94.9% | 62.8% | 39.6% | 71.8% | GI50 [15]: 3.77 µM; TGI [15]: 13.8 µM; CC50 ([15]; read-out: LC50 (the source's name)): 61 µM; growth at 10 µM [22]: 74.8%; pIC50 [23]: 5.28; growth at 10 µM [24]: 45.9%; growth at 10 µM [25]: 47.7%; growth at 10 µM [26]: 79.8%; growth at 10 µM [27]: 37.7%
2 | O=C(NCCNc1nccc(-c2c(-c3cccc(O)c3)nc3sccn23)n1)c1cc(C(F)(F)F)cc(C(F)(F)F)c1 | 91% | 61.8% | 108% | 93% | 96.2% | 113% | 63.1% | 107% | 96.8% | 92.5% | 96.3% | 88.3% | 59.2% | 101% | 88.5% | 103% | 116% | 123% | 101% | 87.7% | growth at 10 µM [22]: 123%; pIC50 [23]: < 5.00; growth at 10 µM [24]: 96.6%; growth at 10 µM [25]: 97.6%; growth at 10 µM [26]: 114%; growth at 10 µM [27]: 97.1%
3 | O=C(NCCNc1nccc(-c2c(-c3cccc(O)c3)nc3sccn23)n1)c1ccc(N2CCOCC2)c(C(F)(F)F)c1 | 58.8% | 42.8% | 89.1% | 54.3% | 63% | 77.8% | 68.6% | 57.6% | 66.9% | 64.1% | 58.7% | 60.8% | 20.9% | 60.1% | 60.1% | 77.5% | 69.5% | 113% | 50.2% | 58% | growth at 10 µM [22]: 109%; pIC50 [23]: < 5.00; growth at 10 µM [24]: 80%; growth at 10 µM [25]: 74.4%; growth at 10 µM [26]: 94.9%; growth at 10 µM [27]: 67.5%
4 | O=C(NCCNc1nccc(-c2c(-c3cccc(O)c3)nc3sccn23)n1)c1cc(N2CCOCC2)cc(C(F)(F)F)c1 | 67% | 44.5% | 107% | 80.4% | 70.7% | 101% | 49.2% | 77.8% | 82.5% | 88.6% | 85.4% | 79.4% | 34.7% | 86.6% | 77.7% | 97.3% | 106% | 102% | 94.8% | 83.2% | growth at 10 µM [22]: 125%; pIC50 [23]: 5.36; growth at 10 µM [24]: 92%; growth at 10 µM [25]: 78.6%; growth at 10 µM [26]: 110%; growth at 10 µM [27]: 84.4%

Source: ChEMBL document CHEMBL1914423, “New imidazo[2,1-b]thiazole derivatives: synthesis, in vitro anticancer evaluation, and in silico studies” (Eur J Med Chem, 2011)
